Assay results from ChEMBL document CHEMBL4177755, “Combating Drug-Resistant Fungi with Novel Imperfectly Amphipathic Palindromic Peptides” (J Med Chem, 2018).

What was measured:
Candida albicans [1] = experiment: Fungicidal activity against Candida albicans 58288 after 96 hrs; format: functional; conditions: Candida albicans, 58288, 96 h; read-out: MFC99.9
Method in brief: (§1)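 After the 48 h, 28 °C broth microdilution in MOPS-buffered RPMI 1640 (inoculum (0.5−1) × 10^3 CFU/mL), 50 μL from each well was plated on YM agar for a further 48 h at 28 °C. MFC is the lowest concentration killing at least 99.9% of cells. Triplicate, three biological replicates.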

Candida albicans [2] = experiment: Fungicidal activity against fluconazole-resistant Candida albicans 56214 after 96 hrs; format: functional; conditions: Candida albicans, 56214, 96 h; read-out: MFC99.9; method in brief: as §1
Escherichia coli [3] = experiment: Antibacterial activity against Escherichia coli ATCC 25922 after 18 hrs in presence of ZnCl2 by broth dilution method; format: functional; conditions: ATCC 25922, 18 h
Staphylococcus aureus [4] = experiment: Bactericidal activity against Staphylococcus aureus ATCC 29213; format: functional; conditions: read-out: MBC99.9
Method in brief: (§2)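 Wells from the 24 h, 37 °C MHB microdilution plates (bacteria at a final (0.5−1) × 10^5 CFU/mL; peptide diluted in 0.2% BSA) were plated on agar and incubated overnight. MBC is the lowest concentration killing >99.9% of cells. Each test was reproduced at least 3 times.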

Candida albicans [5] = experiment: Antifungal activity against Candida albicans 14936 after 48 hrs by broth microdilution method; format: functional; conditions: Candida albicans, 14936, 48 h
Method in brief: (§3)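 Modified CLSI M27-A2 broth microdilution. Yeast at (0.5−1) × 10^3 CFU/mL in MOPS-buffered RPMI 1640 was mixed 1:1 with peptide serially diluted in 0.2% BSA and incubated 48 h at 28 °C. Absorbance was read at 492 nm; MIC is the lowest concentration inhibiting 95% of growth. Triplicate, three biological replicates.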

Candida albicans [6] = experiment: Fungicidal activity against Candida albicans 14936 after 96 hrs; format: functional; conditions: Candida albicans, 14936, 96 h; read-out: MFC99.9; method in brief: as §1
[7] = test system: Staphylococcus epidermidis; experiment: Bactericidal activity against Staphylococcus epidermidis ATCC 12228; format: functional; conditions: read-out: MBC99.9; method in brief: as §2
Candida albicans [8] = experiment: Antifungal activity against Candida albicans cgmcc 2.2086 in presence of ZnCl2 by broth dilution method; format: functional
Escherichia coli [9] = experiment: Bactericidal activity against Escherichia coli ATCC 25922; format: functional; conditions: read-out: MBC99.9; method in brief: as §2
Staphylococcus aureus [10] = experiment: Bactericidal activity against methicillin-resistant Staphylococcus aureus ATCC 4330; format: functional; conditions: read-out: MBC99.9
Method in brief: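 Bacteria at (0.5−1) × 10^5 CFU/mL in MHB were exposed to serially diluted peptide (0.2% BSA) for 24 h at 37 °C, then 50 μL aliquots were plated on agar overnight. MBC is the lowest concentration killing >99.9% of cells. At least 3 repeats.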

Candida albicans [11] = experiment: Antifungal activity against Candida albicans cgmcc 2.2086 in presence of FeCl3 by broth dilution method; format: functional
Candida parapsilosis [12] = experiment: Fungicidal activity against Candida parapsilosis cgmcc 2.3989 after 96 hrs; format: functional; conditions: Lodderomyces parapsilosis, cgmcc 2.3989, 96 h; read-out: MFC99.9
Method in brief: (§4)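 Wells from the 48 h, 28 °C RPMI 1640/MOPS microdilution plates were plated on YM agar and incubated a further 48 h at 28 °C. MFC is the lowest concentration killing at least 99.9% of cells. Run in triplicate with three biological replicates.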

Escherichia coli [13] = experiment: Antibacterial activity against Escherichia coli ATCC 25922 after 18 hrs in presence of CaCl2 by broth dilution method; format: functional; conditions: ATCC 25922, 18 h
Candida albicans [14] = experiment: Fungicidal activity against Candida albicans SP3902 after 96 hrs; format: functional; conditions: SP3902, 96 h, read-out: MFC99.9; method in brief: as §1
Candida albicans [15] = experiment: Fungicidal activity against Candida albicans SP3876 after 96 hrs; format: functional; conditions: SP3876, 96 h, read-out: MFC99.9; method in brief: as §1
Candida albicans [16] = experiment: Antifungal activity against fluconazole-resistant Candida albicans 17546 after 48 hrs by broth microdilution method; format: functional; conditions: Candida albicans, 17546, 48 h; method in brief: as §3
Candida tropicalis [17] = experiment: Antifungal activity against Candida tropicalis cgmcc 2.1975 after 48 hrs by broth microdilution method; format: functional; conditions: cgmcc 2.1975, 48 h
Method in brief: (§5)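 Modified CLSI M27-A2 broth microdilution. Yeast were suspended in MOPS-buffered RPMI 1640 at a final (0.5−1) × 10^3 CFU/mL and mixed 1:1 with peptide serially diluted in 0.2% BSA. Plates were incubated 48 h at 28 °C and read at A492. MIC is the lowest concentration giving 95% inhibition. Run in triplicate with three biological replicates.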

Candida albicans [18] = experiment: Antifungal activity against Candida albicans SP3931 after 48 hrs by broth microdilution method; format: functional; conditions: SP3931, 48 h; method in brief: as §3
Candida albicans [19] = experiment: Antifungal activity against Candida albicans SP3876 after 48 hrs by broth microdilution method; format: functional; conditions: SP3876, 48 h; method in brief: as §3
Candida albicans [20] = experiment: Fungicidal activity against fluconazole-resistant Candida albicans 17546 after 96 hrs; format: functional; conditions: Candida albicans, 17546, 96 h; read-out: MFC99.9; method in brief: as §1
Candida albicans [21] = experiment: Antifungal activity against fluconazole-resistant Candida albicans 56452 after 48 hrs by broth microdilution method; format: functional; conditions: Candida albicans, 56452, 48 h; method in brief: as §3
Staphylococcus aureus [22] = experiment: Antibacterial activity against Staphylococcus aureus ATCC 25923 after 24 hrs; format: functional; conditions: ATCC 25923, 24 h
Method in brief: (§6)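 Modified NCCLS broth microdilution. Mid-log bacteria at (0.5−1) × 10^5 CFU/mL in MHB were mixed 1:1 with peptide serially diluted in 0.2% BSA and incubated 24 h at 37 °C. Absorbance was read at 492 nm; MIC is the lowest concentration inhibiting 95% of growth. At least 3 repeats.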

Candida parapsilosis [23] = experiment: Antifungal activity against Candida parapsilosis cgmcc 2.3989 after 48 hrs by broth microdilution method; format: functional; conditions: Lodderomyces parapsilosis, cgmcc 2.3989, 48 h; method in brief: as §5
Escherichia coli [24] = experiment: Antibacterial activity against Escherichia coli ATCC 25922 after 18 hrs in presence of KCl by broth dilution method; format: functional; conditions: ATCC 25922, 18 h
Salmonella typhimurium [25] = experiment: Antibacterial activity against Salmonella typhimurium ATCC 14028 after 24 hrs; format: functional, Salmonella enterica subsp. enterica serovar Typhimurium; conditions: Salmonella enterica, ATCC 14028, 24 h
Method in brief: (§7)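 Broth microdilution. Mid-log bacteria in MHB at a final (0.5−1) × 10^5 CFU/mL were mixed with equal volumes of peptide serially diluted in 0.2% BSA. Plates were incubated 24 h at 37 °C and read at A492. MIC is the lowest concentration inhibiting 95% of growth. Each test was repeated at least 3 times.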

Pichia kudriavzevii = experiment: Fungicidal activity against Candida krusei cgmcc 2.1857 after 96 hrs; format: functional; conditions: cgmcc 2.1857, 96 h, read-out: MFC99.9; method in brief: as §4
Candida albicans [26] = experiment: Antifungal activity against Candida albicans 58288 after 48 hrs by broth microdilution method; format: functional; conditions: Candida albicans, 58288, 48 h; method in brief: as §3
[27] = test system: Staphylococcus epidermidis; experiment: Antibacterial activity against Staphylococcus epidermidis ATCC 12228 after 24 hrs; format: functional; conditions: ATCC 12228, 24 h; method in brief: as §7
Escherichia coli [28] = experiment: Antibacterial activity against Escherichia coli ATCC 25922 after 24 hrs; format: functional; conditions: ATCC 25922, 24 h; method in brief: as §7
Staphylococcus aureus [29] = experiment: Antibacterial activity against methicillin-resistant Staphylococcus aureus ATCC 4330 after 24 hrs; format: functional; conditions: ATCC 4330, 24 h; method in brief: as §6
Salmonella typhimurium [30] = experiment: Bactericidal activity against Salmonella typhimurium ATCC 14028; format: functional, Salmonella enterica subsp. enterica serovar Typhimurium; conditions: Salmonella enterica, read-out: MBC99.9; method in brief: as §2
Escherichia coli [31] = experiment: Bactericidal activity against Escherichia coli 1005; format: functional; conditions: read-out: MBC99.9; method in brief: as §2
Candida tropicalis [32] = experiment: Fungicidal activity against Candida tropicalis cgmcc 2.1975 after 96 hrs; format: functional; conditions: cgmcc 2.1975, 96 h, read-out: MFC99.9; method in brief: as §4

Row | Substance | MFC (Candida albicans [1]) [µM] | MFC (Candida albicans [2]) [µM] | MIC (Escherichia coli [3]) [µM] | MBC (Staphylococcus aureus [4]) [µM] | MIC95 (Candida albicans [5]) [µM] | MFC (Candida albicans [6]) [µM] | MBC [7] [µM] | MIC (Candida albicans [8]) [µM] | MBC (Escherichia coli [9]) [µM] | MBC (Staphylococcus aureus [10]) [µM] | MIC (Candida albicans [11]) [µM] | MFC (Candida parapsilosis [12]) [µM] | MIC (Escherichia coli [13]) [µM] | MFC (Candida albicans [14]) [µM] | MFC (Candida albicans [15]) [µM] | MIC95 (Candida albicans [16]) [µM] | MIC95 (Candida tropicalis [17]) [µM] | MIC95 (Candida albicans [18]) [µM] | MIC95 (Candida albicans [19]) [µM] | MFC (Candida albicans [20]) [µM] | also measured
1 | H-LLRRLRRLL-NH2 | 32 | 32 | 16 | 64 | 32 | > 64 | 16 | 64 | 32 | 16 | 64 | > 64 | 64 | > 64 | 4 | 64 | 4 | 32 | 32 | > 64 | MIC95 (Candida albicans [21]): 32 µM; MIC95 (Staphylococcus aureus [22]): 16 µM; MIC95 (Candida parapsilosis [23]): > 64 µM; MIC (Escherichia coli [24]): 16 µM; MIC95 (Salmonella typhimurium [25]): 16 µM; MFC (Pichia kudriavzevii): 8 µM; MIC95 (Candida albicans [26]): 64 µM; MIC95 [27]: 16 µM; MIC95 (Escherichia coli [28]): 16 µM; MIC95 (Staphylococcus aureus [29]): 8 µM; MBC (Salmonella typhimurium [30]): 32 µM; MBC (Escherichia coli [31]): 16 µM; MFC (Candida tropicalis [32]): 8 µM
2 | H-RFFRRFRRFFR-NH2 | 16 | 16 | 8 | 16 | 8 | 16 | 4 | 8 | 8 | 8 | 8 | > 64 | 8 | 8 | 8 | 4 | 2 | 8 | 8 | 8 | MIC95 (Candida albicans [21]): 8 µM; MIC95 (Staphylococcus aureus [22]): 4 µM; MIC95 (Candida parapsilosis [23]): > 64 µM; MIC (Escherichia coli [24]): 8 µM; MIC95 (Salmonella typhimurium [25]): 4 µM; MFC (Pichia kudriavzevii): 4 µM; MIC95 (Candida albicans [26]): 4 µM; MIC95 [27]: 4 µM; MIC95 (Escherichia coli [28]): 8 µM; MIC95 (Staphylococcus aureus [29]): 4 µM; MBC (Salmonella typhimurium [30]): 8 µM; MBC (Escherichia coli [31]): 8 µM; MFC (Candida tropicalis [32]): 4 µM
3 | H-RFRFFFRFR-NH2 | 16 | 16 | 4 | 8 | 8 | 8 | 8 | 8 | 8 | 4 | 8 | 32 | 4 | 4 | 8 | 4 | 2 | 8 | 8 | 4 | MIC95 (Candida albicans [21]): 4 µM; MIC95 (Staphylococcus aureus [22]): 4 µM; MIC95 (Candida parapsilosis [23]): 16 µM; MIC (Escherichia coli [24]): 4 µM; MIC95 (Salmonella typhimurium [25]): 4 µM; MFC (Pichia kudriavzevii): 4 µM; MIC95 (Candida albicans [26]): 8 µM; MIC95 [27]: 4 µM; MIC95 (Escherichia coli [28]): 4 µM; MIC95 (Staphylococcus aureus [29]): 4 µM; MBC (Salmonella typhimurium [30]): 8 µM; MBC (Escherichia coli [31]): 8 µM; MFC (Candida tropicalis [32]): 4 µM
